Bioassay records deposited in PubChem BioAssay by several laboratories.
Compounds with a hit are over-represented: about 9.4% of the library has one in this group of screens.
CSC inhib = cancer stem cell inhibition; cancer stem cell-like cells viability, luminescence; inhibition, % at 7.5 µM; 1.1% of 300,000 active; in the data active = inhibition above about 75%; inconclusive = no clear call, values can overlap the other calls; tested in HMLE shEcad cells
L major viab = inhibitors of Leishmania major promastigote growth. 9% of 200,000 active. inhibition, % at 10 µM. Leishmania major promastigotes, resazurin fluorescence viability. AID 1063; in the data active = inhibition above about 50%;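 also: promastigotes grown with compound for 44 hours at 28 °C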
T cruzi repl = T. cruzi replication inhibition; inhibition, % (test concentration not listed); AID 1885; T. cruzi beta-gal in NIH3T3, luminescence, 90 h; 1.4% of 300,000 active;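 active = mean inhibition across valid replicates above about 55%, limit read from the data; inconclusive = mean below that limit but half or more replicates reach it; inactive = mean below it, under half of replicates reach it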;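 also: signal also drops with host cell toxicity which is not excluded here; 0% = plate median of DMSO wells and 100% = zero luminescence signal; higher percent means less beta-gal luminescence so fewer parasites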
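Test system: β-gal T. cruzi (Tulahuen C4) inside NIH/3T3 cells / Quantity: 5,000 cells/well / Measured by: luminescence from GalScreen with 0.05% NP40, read after 60 min / Medium: DMEM plus 2% FBS / Measure: parasite load inhibition, % / Reagent: Tulahuen C4 trypomastigotes, 5000/well / Schedule: co-culture of at least 90 h after 3 h attachment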
SKKanGAS inh = blocks kanamycin growth of S. pyogenes SKKanGAS strain | BacTiter-Glo, 6 h | 1.3% of 300,000 active | inhibition, % at 7.5 µM;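 active = mean replicate score, as percent of positive control median, at least 50; inconclusive = mean below 50 but one replicate at or above 50; inactive = mean and every replicate below 50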;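 also: strain carries kanamycin resistance gene driven by streptokinase promoter and grows in 40 µg/ml kanamycin; loss of luminescence reflects streptokinase promoter inhibition or plain growth inhibition; 0% = median of DMSO wells and 100% = positive control at its reference dose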
Beta apoptosis = blocks beta cell apoptosis; protection from apoptosis, % (no concentration beside the values); INS-1E cytokine-induced death, ATP luminescence, 48 h; percent of positive-control rescue, neutral wells zero; 0.8% of 300,000 active; AID 435005;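 active = Every replicate reaches about 75%, or at least half do and their mean reaches it too, limit read from the data; inconclusive = At least half of replicates reach the limit but their mean does not; inactive = Under half of replicates reach the limit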;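 also: 0% = cytokine-treated negative control wells and 100% = positive control rescue; higher means more ATP so stronger rescue from cytokine killing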
Mdm2 MdmX PPI = disrupts the human Mdm2-MdmX interaction; O15151+Q00987; 3% of 330,000 active; SaOS-2 split-luciferase Mdm2/MdmX complementation, luminescence; inhibition, % at 8 µM;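 active = inhibition of at least 50% at 8 µM in the primary screen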
Target sequence (O15151 whole entry, looked up): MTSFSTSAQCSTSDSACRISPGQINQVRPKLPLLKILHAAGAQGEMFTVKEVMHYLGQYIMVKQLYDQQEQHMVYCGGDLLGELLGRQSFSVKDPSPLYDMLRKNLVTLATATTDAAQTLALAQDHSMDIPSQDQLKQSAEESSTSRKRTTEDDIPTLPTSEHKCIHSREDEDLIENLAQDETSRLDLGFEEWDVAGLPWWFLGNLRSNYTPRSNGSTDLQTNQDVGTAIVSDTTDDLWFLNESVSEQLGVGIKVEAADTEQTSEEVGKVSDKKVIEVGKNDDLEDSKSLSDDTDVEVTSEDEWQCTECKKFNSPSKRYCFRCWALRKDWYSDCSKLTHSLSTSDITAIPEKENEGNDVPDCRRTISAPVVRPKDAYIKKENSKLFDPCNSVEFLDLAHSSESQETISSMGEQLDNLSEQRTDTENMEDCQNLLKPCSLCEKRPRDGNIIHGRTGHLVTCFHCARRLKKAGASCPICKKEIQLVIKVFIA
Target sequence (Q00987 whole entry, looked up): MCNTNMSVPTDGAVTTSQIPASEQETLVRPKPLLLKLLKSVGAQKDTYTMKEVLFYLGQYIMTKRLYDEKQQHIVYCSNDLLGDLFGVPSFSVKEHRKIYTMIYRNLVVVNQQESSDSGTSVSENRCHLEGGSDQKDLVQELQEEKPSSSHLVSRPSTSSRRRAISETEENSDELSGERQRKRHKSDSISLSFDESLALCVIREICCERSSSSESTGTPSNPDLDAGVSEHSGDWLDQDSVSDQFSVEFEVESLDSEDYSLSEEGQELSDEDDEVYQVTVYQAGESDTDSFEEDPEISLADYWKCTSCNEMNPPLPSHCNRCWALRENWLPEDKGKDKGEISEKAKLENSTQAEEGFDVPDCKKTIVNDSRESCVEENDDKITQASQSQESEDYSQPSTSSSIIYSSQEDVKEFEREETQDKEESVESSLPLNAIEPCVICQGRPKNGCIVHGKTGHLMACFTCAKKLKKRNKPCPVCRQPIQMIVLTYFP
Active calls of the source: *; ? = inconclusive; · = no result shown.

SMILES | CSC inhib | L major viab | T cruzi repl | SKKanGAS inh | Beta apoptosis | Mdm2 MdmX PPI
Cc1cccn2c(=O)c3cc(C(N)=S)c(=N)n(CCCN4CCOCC4)c3nc12 | -3.3 | 64.2* | 24.2 | -1.2 | 10.4 | 21.7
CN(Cc1ccccc1)CC(O)COc1ccc(CNCCCOc2cccnc2)cc1 (stereo not given) | 17.1 | 90.7* | 30.5 | -9.4 | -0.8 | 37.8
CCn1cc(CNCc2ccc(OCC(O)CN(C)Cc3ccccc3)cc2)cn1 (stereo not given) | · | 88.0* | 33.8 | 4.5 | -1.8 | 23.3
Cc1ccc(NC(=O)C2CC(O)CN2C(=O)OCc2ccccc2)c(C)c1 (stereo not given) | · | · | 0.1 | 1.0 | 2.9 | 13.4
COC(=O)C1CCCCN1C(=O)c1cc(COc2cccc3cnccc23)on1 (stereo not given) | 3.4 | · | 0.8 | -10.2 | 101.3* | 49.5
C=C(C)COc1ccc(-c2[nH]ncc2Oc2ccc(OC)cc2)c(O)c1 | ? | · | 8.7 | 55.7* | -9.3 | -7.6
Cc1cc(Br)ccc1OCCCCNCCO | -5.6 | 85.6* | 16.3 | 5.5 | -5.2 | 14.4
CC(NC(=O)c1cccc(Cn2cc([N+](=O)[O-])cn2)c1)c1ccc(C(C)(C)C)cc1 (stereo not given) | 3.0 | 31.7 | 55.0* | 1.0 | 2.5 | 24.2
C=CCNC(=O)N1CCCC(N2CCN(c3ccccc3OC)CC2)C1 (stereo not given) | -4.3 | · | 0.9 | -7.6 | -4.4 | 19.4
CCn1c(=N)c(C(N)=O)cc2c(=O)n3cccc(C)c3nc21 | · | 99.8* | · | · | · | ·
CC(OC(=O)c1ccc(NC(=O)CC#N)cc1)C(=O)NC(=O)NC1CCCCC1 (stereo not given) | 1.3 | · | 12.4 | 59.5* | · | 25.7
COc1ccc(CC2(CO)CCN(Cc3cnn(-c4ccccc4)c3)CC2)cc1 | 21.1 | 86.8* | 35.3 | 1.0 | 0.4 | 1.2
COc1ccccc1Oc1ccc(NC(=O)Cc2ccccc2)cc1 | -1.4 | · | 11.1 | -1.9 | 3.5 | 8.4
Cn1c(=O)c(C(=O)Nc2ccccc2S(N)(=O)=O)c(O)c2ccccc21 | -6.2 | · | -4.8 | 0.1 | 4.2 | -15.7
CCCn1c(=N)c(C(=O)NC2CCCC2)cc2c(=O)n3cccc(C)c3nc21 | -2.0 | 58.1* | · | -4.6 | 11.6 | -1.8
Cn1cccc1C1C=C(c2ccc(C(C)(C)C)cc2)Nc2ncnn21 (stereo not given) | 12.3 | · | -11.7 | 28.0 | 127.1* | 20.2
Nc1nc2cc(S(=O)(=O)N3CCOCC3)ccc2o1 | -14.2 | · | · | · | -2.5 | -11.5
O=C(N/N=C/c1cccnc1)c1ccc(NC(=O)C(c2ccccc2)c2ccccc2)cc1 | · | -3.2 | 2.6 | -6.6 | 109.8* | 7.4
CCOC(=O)C1CCN(Cc2ccc(F)cc2F)CC1 | 7.0 | 89.4* | -1.0 | -4.8 | -2.7 | 5.7
COc1cccc(OC)c1C1=NC(C)(C)CO1 | -11.3 | · | -19.8 | -12.4 | -6.6 | 16.4
O=C(O)Cn1cc(/C=C/[N+](=O)[O-])c2ccccc21 | 0.1 | -2.9 | -12.1 | 10.5 | -11.7 | 12.1
CCOc1cc(C(=O)OC(C)C(=O)Nc2ncc(Cl)cc2Cl)ccc1OCC(=O)N1CCOCC1 (stereo not given) | 6.5 | 73.2* | -15.9 | 7.8 | -0.5 | 7.8
O=C(CCN1CCOCC1)c1ccccc1 | -12.7 | 95.3* | 12.5 | 0.8 | -19.1 | -6.3
COc1ccc(Cl)cc1NC(=O)CN(C)CC(=O)N1CC(=O)Nc2ccccc21 | · | · | · | · | -2.1 | 28.2
COc1ccc(-n2cc(-c3ccc(C)cc3)[n+]3c2SCC3)cc1 | 24.6 | 100.4* | 58.7* | -13.6 | 113.3* | 29.3
SMILES | CSC inhib | L major viab | T cruzi repl | SKKanGAS inh | Beta apoptosis | Mdm2 MdmX PPI
Cc1ccc(C(C)C)c(OCC(O)CN(C)Cc2ccccc2)c1 (stereo not given) | 3.5 | · | 23.6 | 8.1 | 11.1 | 32.9
CCc1nnc(NC(=O)C2(C)COC(c3ccc(OC)cc3)OC2)s1 (stereo not given) | -4.6 | 5.2 | -4.3 | 1.8 | 0.7 | -8.8
COc1ccc2nc(SCC(=O)NCc3ccccc3)[nH]c2c1 | -7.1 | · | 1.2 | -6.8 | -6.0 | 0.8
CCCCC(=O)Nc1ccc(C(=O)Nc2ccc(S(=O)(=O)Nc3nccc(C)n3)cc2)cc1 | -8.1 | 78.2* | -3.9 | 8.3 | -13.5 | 5.2
CC(=O)N1CCc2cc(S(=O)(=O)NCC(=O)NCc3ccc(Cl)cc3)ccc21 | -21.3 | · | 2.6 | 1.0 | -4.6 | 2.2
O=C(COC(=O)[C@H](Cc1ccccc1)NC(=O)c1ccco1)Nc1ccccc1OC(F)F | -1.4 | · | · | · | -7.1 | 17.8
CCc1nnc(N/N=C/c2cccs2)n1N | -13.7 | -2.8 | -15.2 | 0.1 | · | 17.0
CCc1oc2ccccc2c1C(=O)CCN1CCCCC1 | 7.9 | 73.6* | -39.9 | -0.9 | -19.9 | 9.9
C=CCc1c(C)nc(N2CCSCC2)[nH]c1=O | -6.7 | · | -1.8 | -3.5 | -2.4 | 0.6
CCn1nnc(NC(=O)c2ccco2)n1 | -6.3 | · | -5.9 | 1.0 | 2.0 | 38.3
Cc1nn(C)cc1C(C(=O)NC1CCCCC1)N(C(=O)Cc1cccs1)c1ccc(F)cc1 (stereo not given) | 12.1 | 69.7* | 10.3 | -5.5 | 7.7 | 28.9
NS(=O)(=O)c1ccc(CCNC(=O)c2ccc(NS(=O)(=O)c3ccc4[nH]c(=O)[nH]c4c3)cc2)cc1 | -9.6 | · | -14.5 | -1.1 | -3.8 | 25.4
COc1ccc(OCCN2CCOCC2)cc1 | -9.0 | · | -3.0 | 3.1 | -7.5 | 9.4
O=C(CCC(=O)Nc1ccc(Br)cc1)N/N=C/c1ccc(O)cc1 | 11.6 | · | -7.2 | 4.1 | -10.6 | -9.8
CN(C)S(=O)(=O)c1cccc(NC(=O)c2cc(=O)[nH]c(=O)[nH]2)c1 | -14.8 | · | -7.9 | 8.4 | 0.6 | 6.6
Cc1ccc(-c2nc(CN3CCCC(C(=O)N4CCOCC4)C3)c(C)o2)cc1 (stereo not given) | -4.6 | · | 14.1 | 3.7 | -0.3 | 8.8
CSc1ccccc1OCc1cc(C(=O)N2CCc3c(Cl)cccc3C2)no1 | 14.1 | · | 23.3 | 13.7 | 78.7* | 19.9
Nc1ccn(CC(=O)N[C@H](CO)Cc2c[nH]c3ccccc23)c(=O)n1 | -4.7 | · | · | · | -3.6 | -4.0
CC1CN(S(=O)(=O)c2cccc(C(F)(F)F)c2)CC(C)O1 (stereo not given) | -7.8 | · | -19.2 | 1.8 | -3.6 | 7.9
Cc1ccc(NC(=S)N2CCN(CCN3C(=O)c4cccc5cccc(c45)C3=O)CC2)cc1 | 5.3 | 100.1* | 73.7* | 20.8 | 13.8 | -8.7
O=C(CN(Cc1ccccc1Cl)C(=O)Cn1nnc(-c2cccs2)n1)NCC1CCCO1 (stereo not given) | -1.0 | 19.4 | -5.1 | -8.6 | -1.5 | -11.9
CS(=O)(=O)Nc1ccc(C2=NN(C(=O)C3CCCCC3)C(c3cccs3)C2)cc1 (stereo not given) | -2.1 | 11.3 | -10.4 | 82.6* | -1.3 | 9.9
NCCS(=O)(=O)NC1CCCCC1 | -1.3 | -8.5 | -6.5 | 66.0* | -2.1 | 8.2
Cc1ccnc(NC(=O)C(C)N2C(=O)c3ccccc3S2(=O)=O)c1 (stereo not given) | -6.0 | · | -14.0 | 0.2 | -1.1 | -3.2
CCN(CC(=O)Nc1c(F)cccc1F)C(=O)CNC(=O)c1ccc(C)s1 | -14.2 | · | 0.0 | 0.9 | -6.5 | 21.0
N#Cc1ccc(OCC(=O)N2CCN(S(=O)(=O)c3cccc(Cl)c3)CC2)cc1 | · | · | · | · | 5.9 | 3.6
